Assay results reported in ChEMBL document CHEMBL1129425, “New potent antihyperglycemic agents in db/db mice: synthesis and structure-activity relationship studies of (4-substituted benzyl) (trifluoromethyl)pyrazoles and -pyrazolones” (1996).

Tests used:
Type in all cases: functional
Mus musculus [1] = test: Percent change in the plasma glucose concentration of drug-treated db/db mice ([…], perorally) relative to vehicle at the dose 20 mg/kg.; conditions: route oral
Method in brief: (§1)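 Oral dosing of db/db mice once daily for 3 days, fed ad libitum. On day 4, food was withdrawn and a fourth dose given, then mice were fasted. After 4 h, mice were anesthetized with halothane and decapitated, and blood was collected into fluoride tubes. Plasma glucose was measured on an autoanalyzer and reported as mean ± SE percent change versus vehicle controls. […]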

Mus musculus [2] = test: Percent change in the plasma glucose concentration of drug-treated db/db mice (4-6 mice, perorally) relative to vehicle at the dose 5 mg/kg.; conditions: route oral; method in brief: as §1
Mus musculus [3] = test: Percent change in the plasma glucose concentration of drug -treated db/db mice ([…], perorally) relative to vehicle at the dose 2 mg/kg; conditions: route oral
Mus musculus [4] = test: Percent change in the plasma glucose concentration of drug -treated db/db mice (4-6 mice, perorally) relative to vehicle at the dose mg/kg; method in brief: as §1
Mus musculus [5] = test: Percent change in the plasma glucose concentration of drug -treated db/db mice ([…], perorally) relative to vehicle at the dose 0.5 mg/kg; conditions: route oral; method in brief: as §1
Mus musculus [6] = species on record: Mus musculus; test: Percent change in the plasma glucose concentration of drug -treated db/db mice ([…], perorally) relative to vehicle (dose not specified)
Mus musculus [7] = test: Percent change in the plasma glucose concentration of drug -treated db/db mice ([…], perorally) relative to vehicle at the dose 100 mg/kg; conditions: route oral
Mus musculus [8] = test: Percent change in the plasma glucose concentration of drug -treated db/db mice (4-6 mice, perorally) relative to vehicle at the dose 120 mg/kg; conditions: route oral; method in brief: as §1
Mus musculus [9] = test: Concentration required to cause significant reduction in plasma glucose when administered orally in mice.; conditions: po

Row | SMILES | Change (Mus musculus [1]) [%] | Change (Mus musculus [2]) [%] | also measured
1 | CSc1ccc(Cc2c(C(F)(F)F)n[nH]c2OC(C)C)cc1 | -40 |  | 
2 | Oc1[nH]nc(C(F)(F)F)c1Cc1ccc(C(F)(C(F)(F)F)C(F)(F)F)cc1 | 1 |  | 
3 | CCCCOc1[nH]nc(C(F)(F)F)c1Cc1ccc(CC)cc1 | -34 |  | 
4 | Oc1[nH]nc(C(F)(F)F)c1Cc1ccc2ccccc2c1 | -45 |  | 
5 | CC(C)(C)c1ccc(Cc2c(C(F)(F)F)n[nH]c2O)cc1 | -7 |  | 
6 | CCc1ccc(Cc2c(OC)nn(C)c2C(F)(F)F)cc1 |  | -38 | 
7 | CSc1ccc(CC2(C)C(=O)N(C)N=C2C(F)(F)F)cc1 (configuration not stated) | 6 |  | 
8 | Oc1[nH]nc(C(F)(F)F)c1Cc1ccc(C(F)(F)F)cc1 |  | -15 | 
9 | Oc1[nH]nc(C(F)(F)F)c1Cc1ccc(I)cc1 | -48 |  | 
10 | CSc1ccc(CC2(C)C(=O)NN=C2C(F)(F)F)cc1 (configuration not stated) | -9 |  | 
11 | CC(=O)c1ccc(Cc2c(C(F)(F)F)n[nH]c2O)cc1 |  | -19 | 
12 | C[S+]([O-])c1ccc(Cc2c(C(F)(F)F)n[nH]c2O)cc1 (configuration not stated) |  | -33 | Change (Mus musculus [3]): -25%
13 | COc1c(Cc2ccc(SC)cc2)c(C(F)(F)F)nn1C |  | -39 | 
14 | CCCCOc1nn(CCCC)c(C(F)(F)F)c1Cc1ccc(CC)cc1 | -3 |  | 
15 | CCCCc1ccc(Cc2c(C(F)(F)F)n[nH]c2O)cc1 |  | -7 | 
16 | CCCCCCc1ccc(Cc2c(C(F)(F)F)n[nH]c2O)cc1 | 5 |  | 
17 | CSc1ccc(Cc2c(C(F)(F)F)n(C)[nH]c2=O)cc1 | -29 | -7 | 
18 | Oc1[nH]nc(C(F)(F)F)c1Cc1ccc(Cl)cc1 |  | -6 | 
19 | C/C(=N\O)c1ccc(Cc2c(C(F)(F)F)n[nH]c2O)cc1 |  | -28 | 
20 | CC(O)c1ccc(Cc2c(C(F)(F)F)n[nH]c2O)cc1 (configuration not stated) |  | -18 | 
21 | CCSc1ccc(Cc2c(C(F)(F)F)n[nH]c2O)cc1 | -38 | -25 | Change (Mus musculus [3]): -23%
22 | Cc1ccc(Cc2c(C(F)(F)F)n[nH]c2O)cc1 | -36 |  | 
23 | CC(C)(C)C(=O)c1ccc(Cc2c(C(F)(F)F)n[nH]c2O)cc1 |  |  | Change (Mus musculus [4]): -23%

Row | SMILES | Change (Mus musculus [1]) [%] | Change (Mus musculus [2]) [%] | also measured
24 | CCc1ccc(Cc2c(C(F)(F)F)n[nH]c2O)cc1 |  | -39 | Change (Mus musculus [5]): -11%; Change (Mus musculus [3]): -28%
25 | CSc1ccc(Cc2c(C(F)(F)F)[nH]n(Cc3ccccc3)c2=O)cc1 | 10 |  | 
26 | CSc1ccc(Cc2c(C(F)(F)F)[nH]n(C)c2=O)cc1 |  | -11 | Change (Mus musculus [6]): -40%
27 | CS(=O)(=O)c1ccc(Cc2c(C(F)(F)F)n[nH]c2O)cc1 |  | 2 | 
28 | Oc1[nH]nc(C(F)(F)F)c1Cc1ccccc1 |  |  | Change (Mus musculus [7]): -33%
29 | COc1nn(C)c(C(F)(F)F)c1Cc1ccc(SC)cc1 | -49 | -41 | Change (Mus musculus [3]): -20%
30 | Oc1[nH]nc(C(F)(F)F)c1Cc1ccc(Br)cc1 | -47 | -24 | Change (Mus musculus [3]): -5%
31 | CC(C)Sc1ccc(Cc2c(C(F)(F)F)n[nH]c2O)cc1 | -32 |  | 
32 | Oc1[nH]nc(C(F)(F)F)c1Cc1ccc(SC(F)(F)F)cc1 | -15 | 5 | 
33 | CCNc1ccc(Cc2c(C(F)(F)F)n[nH]c2O)cc1 |  | -11 | Change (Mus musculus [8]): -61%
34 | COc1[nH]nc(C(F)(F)F)c1Cc1ccc(SC)cc1 | -57 |  | Change (Mus musculus [3]): -16%
35 | Oc1[nH]nc(C(F)(F)F)c1Cc1ccc(F)cc1 | -20 | -3 | 
36 | CCOc1c(Cc2ccc(SC)cc2)c(C(F)(F)F)nn1CC |  | -23 | 
37 | CSc1ccc(Cc2c(C(F)(F)F)n(C)n(C)c2=O)cc1 | -6 |  | 
38 | CCCCSc1ccc(Cc2c(C(F)(F)F)n[nH]c2O)cc1 | -3 |  | 
39 | Oc1[nH]nc(C(F)(F)F)c1Cc1ccc(OC(F)(F)F)cc1 |  | -4 | 
40 | CCCc1ccc(Cc2c(C(F)(F)F)n[nH]c2O)cc1 | -44 |  | 
41 | CCOc1nn(CC)c(C(F)(F)F)c1Cc1ccc(SC)cc1 |  | 5 | 
42 | CCc1ccc(Cc2c(C(F)(F)F)n[nH]c2OC)cc1 |  | -36 | 
43 | CSc1ccc(Cc2c(C)n[nH]c2O)cc1 | -36 |  | Change (Mus musculus [7]): -39%
44 | COc1ccc(Cc2c(C(F)(F)F)n[nH]c2O)cc1 |  | -22 | 
45 | CC(C)c1ccc(Cc2c(C(F)(F)F)n[nH]c2O)cc1 |  | -17 | 
46 | CSc1ccc(Cc2c(C(F)(F)F)n[nH]c2O)cc1 | -57 | -43 | ED50 (Mus musculus [9]): 9.85 mg/kg; Change (Mus musculus [5]): -13%; Change (Mus musculus [7]): -68%; Change (Mus musculus [3]): -29%
